Results from ChEMBL document CHEMBL2434917, “Synthesis and anticancer activity of some novel 2-phenazinamine derivatives” (Eur J Med Chem, 2013).

Legend:
HEK-293T = experiment: Cytotoxicity against human 293T cells after 48 hrs by MTT assay; format: cell-based
Method in brief: (§1)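 Cells were kept in RPMI-1640 with 10% FBS, streptomycin and penicillin at 37 °C under 5% CO2. They were seeded at 5000/well and left 24 h, then exposed 48 h to compound (DMSO stock diluted in medium, DMSO ≤0.2%) at final 0.16, 0.63, 2.5, 10, 40 and 160 μM. MTT was added (10% v/v of 5 mg/ml) for 4 h, formazan was dissolved in DMSO and A490 read. IC50 came from the viability-versus-dose plot against control, with three repeats.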

HepG2 [1] = experiment: Cytotoxicity against human HepG2 cells after 48 hrs by MTT assay; format: functional, cell-based; conditions: HepG2, 48 h; method in brief: as §1
HCT-116 = experiment: Cytotoxicity against human HCT116 cells after 48 hrs by MTT assay; format: functional, cell-based; conditions: HCT-116, 48 h; method in brief: as §1
K562 [2] = experiment: Cytotoxicity against human K562 cells after 48 hrs by MTT assay; format: functional, cell-based; conditions: K562, 48 h; method in brief: as §1
MGC-803 = experiment: Cytotoxicity against human MGC803 cells after 48 hrs by MTT assay; format: functional, cell-based; conditions: MGC-803, 48 h; method in brief: as §1
MCF7 [3] = experiment: Cytotoxicity against human MCF7 cells after 48 hrs by MTT assay; format: functional, cell-based; conditions: MCF7, 48 h; method in brief: as §1
K562 [4] = experiment: Ratio of cisplatin IC50 to compound IC50 for human K562 cells; format: functional
HepG2 [5] = experiment: Ratio of cisplatin IC50 to compound IC50 for human HepG2 cells; format: functional
HepG2 [6] = experiment: Induction apoptosis in human HepG2 cells assessed as apoptotic cells level at 50 uM after 24 hrs using Annexin V-FITC and propidium iodide staining by flow cytometry analysis (reference value: 8.3%); format: functional
HepG2 [7] = experiment: Induction apoptosis in human HepG2 cells assessed as late apoptosis or necrosis cells level at 50 uM after 24 hrs using Annexin V-FITC and propidium iodide staining by flow cytometry analysis (reference value: 5.7%); format: functional
MCF7 [8] = experiment: Ratio of cisplatin IC50 to compound IC50 for human MCF7 cells; format: functional

Row | Compound | IC50 (HEK-293T) | IC50 (HepG2 [1]) | IC50 (HCT-116) | IC50 (K562 [2]) | IC50 (MGC-803) | IC50 (MCF7 [3]) | Ratio IC50 (K562 [4]) | Ratio IC50 (HepG2 [5]) | Activity (HepG2 [6]) | Activity (HepG2 [7]) | Ratio IC50 (MCF7 [8])
1 | CCCC(=O)Nc1ccc2nc3ccccc3nc2c1 | 110 µM | > 160 µM | 62.3 µM | > 160 µM | 43.5 µM | 68.8 µM | – | – | – | – | –
2 | O=C(Nc1ccc2nc3ccccc3nc2c1)C1CCCCC1 | > 160 µM | > 160 µM | > 160 µM | 78.9 µM | 67.1 µM | 137 µM | – | – | – | – | –
3 | O=C(Nc1ccc2nc3ccccc3nc2c1)c1ccccc1Cl | > 160 µM | 16.5 µM | 91.9 µM | 33.4 µM | > 160 µM | > 160 µM | 1.7 | 1.1 | 36.1% | 20.5% | –
4 | O=S(=O)(Nc1ccc2nc3ccccc3nc2c1)c1ccccc1 | > 160 µM | > 160 µM | > 160 µM | > 160 µM | > 160 µM | > 160 µM | – | – | – | – | –
5 | O=C(Nc1ccc2nc3ccccc3nc2c1)c1ccccc1 | > 160 µM | > 160 µM | 28.2 µM | > 160 µM | > 160 µM | > 160 µM | – | – | – | – | –
6 | O=C(CCC1CCCC1)Nc1ccc2nc3ccccc3nc2c1 | > 160 µM | > 160 µM | > 160 µM | 157 µM | 122 µM | > 160 µM | – | – | – | – | –
7 | Cc1ccccc1C(=O)Nc1ccc2nc3ccccc3nc2c1 | > 160 µM | > 160 µM | > 160 µM | > 160 µM | 27.2 µM | 11.6 µM | – | – | – | – | 2.4
8 | O=C(CCCl)Nc1ccc2nc3ccccc3nc2c1 | > 160 µM | > 160 µM | 141 µM | 74.5 µM | 59.5 µM | 37.6 µM | – | – | – | – | –
9 | CN(C)C(=O)Nc1ccc2nc3ccccc3nc2c1 | > 160 µM | > 160 µM | 144 µM | – | – | 35.1 µM | – | – | – | – | –
10 | Cc1ccc(C(=O)Nc2ccc3nc4ccccc4nc3c2)cc1 | > 160 µM | > 160 µM | > 160 µM | > 160 µM | > 160 µM | > 160 µM | – | – | – | – | –
11 | CCOC(=O)Nc1ccc2nc3ccccc3nc2c1 | > 160 µM | 15.2 µM | > 160 µM | > 160 µM | > 160 µM | 46.1 µM | – | 1.2 | – | – | –
12 | O=C(Cc1ccccc1)Nc1ccc2nc3ccccc3nc2c1 | > 160 µM | > 160 µM | > 160 µM | > 160 µM | > 160 µM | > 160 µM | – | – | – | – | –
13 | O=C(Nc1ccc2nc3ccccc3nc2c1)c1cccs1 | > 160 µM | > 160 µM | 68.1 µM | > 160 µM | > 160 µM | > 160 µM | – | – | – | – | –
14 | CCC(=O)Nc1ccc2nc3ccccc3nc2c1 | > 160 µM | > 160 µM | 18.9 µM | 57.7 µM | 63.9 µM | 40.7 µM | – | – | – | – | –
15 | Cc1cccc(C(=O)Nc2ccc3nc4ccccc4nc3c2)c1 | 56.2 µM | 16.7 µM | > 160 µM | > 160 µM | 89 µM | > 160 µM | – | 1.1 | – | – | –
16 | O=C(Nc1ccc2nc3ccccc3nc2c1)c1ccco1 | > 160 µM | 52.2 µM | 86.6 µM | – | – | 28.8 µM | – | – | – | – | –
17 | O=C(Cc1cccs1)Nc1ccc2nc3ccccc3nc2c1 | > 160 µM | > 160 µM | 95.6 µM | – | – | > 160 µM | – | – | – | – | –
18 | O=C(Nc1ccc2nc3ccccc3nc2c1)c1cccc(Cl)c1 | > 160 µM | > 160 µM | > 160 µM | > 160 µM | > 160 µM | > 160 µM | – | – | – | – | –
19 | O=C(Nc1ccc2nc3ccccc3nc2c1)c1cccc2ccccc12 | > 160 µM | 44.2 µM | 131 µM | 61.2 µM | 87.9 µM | 30.1 µM | – | – | – | – | –
20 | COc1ccc(C(=O)Nc2ccc3nc4ccccc4nc3c2)cc1 | > 160 µM | > 160 µM | > 160 µM | > 160 µM | 50.1 µM | > 160 µM | – | – | – | – | –
21 | CC(=O)Nc1ccc2nc3ccccc3nc2c1 | > 160 µM | > 160 µM | > 160 µM | 49.2 µM | 93.1 µM | 82.6 µM | 1.1 | – | – | – | –
